FGF22 binding: binders of human FGF22 protein, primary screen, FGF22 synaptogenesis inhibitor project, biophysical, thermal shift, single point. activity (Tm shift, normalised), % at 9.99 µM. Fibroblast growth factor 22 (Homo sapiens), Q9HCT0. recombinant FGF22 thermal shift, SYPRO orange fluorescence; percent of sucrose octasulfate shift, DMSO zero. 1.5% of 340,000 active;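 active = mean Tm shift, scaled 0 neutral to 100 positive control, at about 1.3% or above, every replicate too, limit read from the data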
Target sequence (Q9HCT0 whole entry, looked up): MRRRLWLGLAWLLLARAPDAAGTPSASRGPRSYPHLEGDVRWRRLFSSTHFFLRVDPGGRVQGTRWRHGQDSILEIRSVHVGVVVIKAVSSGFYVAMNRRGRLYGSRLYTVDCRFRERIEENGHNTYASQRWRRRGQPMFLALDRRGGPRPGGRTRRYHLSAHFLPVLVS
NSD2 inh: NSD2 histone methyltransferase inhibitors, primary screen, biochemical, AlphaScreen, single concentration, set 2 | NSD2 peptide methylation, 120 min | Histone-lysine N-methyltransferase NSD2 (Homo sapiens), O96028 | inhibition, % at 12.5 µM | 0.54% of 310,000 active; in the data active = inhibition above about 50%
SIRT5 inh: SIRT5 desuccinylase inhibitors, primary screen, biochemical, fluorescence imaging, single point, set 5 | NAD-dependent protein deacylase sirtuin-5, mitochondrial (Homo sapiens), Q9NXA8 | Purified SirT5, succinyl-peptide AMC, trypsin-coupled fluorescence | inhibition, % at 15 µM | 1.1% of 330,000 active | AID 652115, 2013; in the data active = inhibition above about 15%
UCH37 DUB inh: inhibitors of human UCH37 deubiquitinase, primary screen, biochemical, Ub-AMC cleavage, fluorescence. Ubiquitin carboxyl-terminal hydrolase isozyme L5 (Homo sapiens), Q9Y5K5. purified proteasome/UCH37. inhibition, % (concentration not given with the values). 0.33% of 330,000 active;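 active = mean inhibition over replicate wells above about 20%, limit read from the data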;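 also: 0% = compound-free wells with enzyme and 100% = wells lacking proteasome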
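Test system – human UCH37 enzyme supplied as purified proteasome complex · Incubation – 30 min preincubation with enzyme, 25 min cleavage at room temperature · Detection – AMC fluorescence from Ub-AMC cleavage, excitation 355 nm, emission 460 nm · Benchmarks – no-proteasome wells (full inhibition) and compound-free wells (no inhibition)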
Casp6 inh: human caspase-6 inhibitors, primary screen, biochemical, VEID-R110 fluorescence, single point, set 2 | P55212 | purified caspase-6, Z-VEID-R110 cleavage fluorescence | inhibition, % at 12.5 µM | 0.53% of 350,000 active | AID 686996, 2013;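 active = mean inhibition across replicates at least about 35%, with every replicate also reaching that limit, limit read from the data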;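 also: 0% = median of neutral control wells and 100% = no fluorescence left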
Target sequence (P55212 24-179 limits assumed): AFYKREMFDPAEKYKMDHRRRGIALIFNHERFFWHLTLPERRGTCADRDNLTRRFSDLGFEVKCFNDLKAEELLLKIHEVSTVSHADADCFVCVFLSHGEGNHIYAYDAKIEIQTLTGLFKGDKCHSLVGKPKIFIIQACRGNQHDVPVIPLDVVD
Target sequence (P55212 194-293 limits assumed): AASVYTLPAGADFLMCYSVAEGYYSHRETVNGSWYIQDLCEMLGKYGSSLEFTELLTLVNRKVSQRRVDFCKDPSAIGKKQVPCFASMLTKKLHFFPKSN
* hit, by the source's call; i = inactive; . = no result given. Shown are actives, neighbours in structure and some others; about 2.6% of the full set was active somewhere.

SMILES	FGF22 binding	NSD2 inh	SIRT5 inh	UCH37 DUB inh	Casp6 inh
O=C(NNC(=S)Nc1ccccc1)C1CCCCC1	44*	-1	-2	0	-3
CCOC(=O)C1CCCN(CC(=O)Nc2cc(C)cc(C)c2)C1 (configuration not stated)	0	-7	9	0	-2
C[C@@H]1CCCCO[C@H](CN(C)C(=O)Nc2ccc(C(F)(F)F)cc2)[C@@H](C)CN([C@H](C)CO)C(=O)c2cc(NC(=O)Nc3cccc4ccccc34)ccc2O1	0	.	-5	.	-1
COc1cc(C(=O)NN=Cc2ccc(OC(=O)c3cccc(C)c3)c(OC)c2)ccc1O	.	.	.	2	.
CO[C@@H]1CN(C)C(=O)c2cc(NC(=O)C3CC3)ccc2OC[C@@H](C)N(Cc2ccccc2C(=O)O)C[C@H]1C	0	.	1	.	0
Cc1ccc(S(=O)(=O)N2CCN(C(=O)CNC(=O)c3ccc(Cl)cc3)CC2)cc1	44*	1	-1	0	-3
O=C(NCc1ccccc1F)C1CC(=O)N(Cc2ccco2)C1 (configuration not stated)	44*	0	.	.	0
CN1C(=O)CN(CCN2CC(=O)N(C)C(=O)C2)CC1=O	43*	-4	.	.	-3
C[C@@H]1CN([C@@H](C)CO)C(=O)c2ccccc2-c2ccccc2CO[C@@H]1CN(C)C(=O)Nc1cccc(F)c1	0	.	13	.	0
COc1ccc([N+](=O)[O-])cc1NC(=O)CCN1CCN(C)CC1	0	1	0	2	-10
CC(C)(C)c1ccc(S(=O)(=O)/N=C2\C=C(NS(=O)(=O)c3ccccc3)C(=O)c3ccccc32)cc1	0	108*	10	.	50*
C[C@@H]1CN([C@H](C)CO)S(=O)(=O)c2ccc(-c3cccc(F)c3)cc2O[C@@H]1CN(C)S(=O)(=O)c1ccccc1	0	.	16*	.	-5
O=C(O)c1ccccc1C(=O)OC1CCCC2CCCC21 (configuration not stated)	43*	-3	.	.	-4
Cc1ccccc1C(=O)NCCNC(=O)c1ccccn1	0	6	3	1	-1
COC(=O)c1ccc2nc(NC(=O)C(C)(C)C)sc2c1	43*	.	-3	3	-4
Cc1cc(C(C)(C)C)cc(C)c1S(=O)(=O)N1CC(=O)Nc2ccccc21	1.5*	0	-4	5	3
CN1C(=O)c2cc(NC(=O)c3cccc(F)c3)ccc2OC[C@@H]2O[C@@H](CC(=O)N3CCc4ccccc4C3)CC[C@H]21	0	.	7	.	56*
O=C(O)c1cccc(Nc2ccc([N+](=O)[O-])c3nonc23)c1	0	7	4	24*	9
C[C@@H]1CCCCO[C@H](CN(C)S(=O)(=O)c2cn(C)cn2)[C@@H](C)CN([C@H](C)CO)C(=O)c2cc(NC(=O)Nc3cccc4ccccc34)ccc2O1	1.7*	.	-2	.	-3
C[C@H]1CN([C@@H](C)CO)C(=O)Cc2cc(NC(=O)Nc3ccc(F)cc3)ccc2O[C@@H]1CN(C)S(C)(=O)=O	0	.	18*	.	-1
C/C=C/c1ccc2c(c1)O[C@H](CN(C)Cc1cccc(F)c1)[C@H](C)CN([C@@H](C)CO)S2(=O)=O	0	.	19*	.	1
CC(=O)N1CC2(C1)[C@H](c1ccccc1)[C@H](CO)N2Cc1cccc(Cl)c1	0	.	2	.	0
CC1CCCC(C)N1C(=O)CSc1nnc(COc2cccc3cccnc23)o1 (configuration not stated)	43*	1	-1	-6	3
O=C(O)CSc1nc2sc3c(c2c(=O)n1Cc1ccccc1)CCCCC3	0	0	4	0	3
COc1ccc(C(=O)Nc2ccccc2C(=O)NN=Cc2cccc3ccccc23)cc1	.	.	.	2	.
SMILES	FGF22 binding	NSD2 inh	SIRT5 inh	UCH37 DUB inh	Casp6 inh
C[C@@H]1CN([C@@H](C)CO)C(=O)c2cccc(NC(=O)Nc3ccccc3)c2O[C@@H]1CN(C)Cc1ccc(C(F)(F)F)cc1	-1	.	103*	.	-1
COc1ccccc1/C=C/C=NNC(=O)c1cccs1	.	.	.	2	.
COCCCNC(=O)CSc1nc2c(sc(=S)n2-c2cc(Cl)ccc2OC)c(=O)[nH]1	3.0*	3	-1	14	1
C[C@H]1CN([C@@H](C)CO)C(=O)c2cc(C#CCN(C)C)cnc2O[C@H]1CN(C)S(=O)(=O)c1ccccc1	.	.	63*	.	-3
COc1ccc2[nH]cc(CCNS(=O)(=O)Cc3ccccc3)c2c1	43*	0	4	5	1
Cc1ccccc1S(=O)(=O)N[C@@H]1CC[C@H](CCn2cc(Cc3ccccc3)nn2)O[C@@H]1CO	0	.	0	.	0
CCCC#Cc1cnc2c(c1)C(=O)N([C@H](C)CO)C[C@@H](C)[C@@H](CN(C)C(=O)c1ccc(F)cc1)O2	0	.	0	.	0
C[C@H](CO)N1C[C@H](C)[C@H](CN(C)C(=O)Nc2ccc3c(c2)OCO3)Oc2ccc(NC(=O)Nc3ccc(C(F)(F)F)cc3)cc2C1=O	0	.	15*	.	-2
Cc1cc(C)n(CC(=O)NNC(=O)COc2ccc(Cl)cc2Cl)n1	0	-2	15*	3	0
COCCNC(=O)c1onc(CSc2cc(C)cc(C)c2)c1C(=O)O	0	.	-21	34*	0
CO[C@H]1CN(C)C(=O)c2ccc(NS(C)(=O)=O)cc2OC[C@@H](C)N(C(=O)C2CC2)C[C@@H]1C	0	.	0	.	7
Nc1c(C(=O)NCc2ccccc2)c2nc3ccccc3nc2n1CCCN1CCOCC1	0	-27	-4	-279	6
CC(C)NC(=O)Nc1cccc2c1O[C@H](CN(C)Cc1ccc3c(c1)OCO3)[C@@H](C)CN([C@@H](C)CO)C2=O	0	.	-2	.	-4
O=C(CN1C(=O)COc2ccccc21)Nc1ccccc1F	0	-2	1	3	-1
C[C@H](CO)N1C[C@H](C)[C@@H](CN(C)Cc2ccc(C(F)(F)F)cc2)Oc2c(NC(=O)CCCCCC(=O)Nc3ccccc3N)cccc2C1=O	0	.	3	.	1
COc1ccccc1/C=C\C(=O)NCC(=O)NN=Cc1cccc(OC)c1O	.	.	.	-2	.
c1ccc(CNCCC(Cc2ccccc2)c2ccco2)cc1 (configuration not stated)	0	2	1	4	-3
Cc1ccc(S(=O)(=O)Nc2cccc3c2O[C@@H](CN(C)S(=O)(=O)c2ccccc2)[C@@H](C)CN([C@@H](C)CO)C3=O)cc1	0	.	-3	.	-1
